Measurements as given in ChEMBL document CHEMBL4014315 (J Med Chem, 2017).
pEC50, pIC50: −log10 of the molar value.

Assays:
ABCG2 [1] = target: T1, ABCG2 (Homo sapiens, UniProt Q9UNQ0); assay: Inhibition of recombinant human GFP-fused ABCG2 expressed in MDCK2 cells assessed as reduction in Hoechst 33342 efflux at […] preincubated for 30 mins followed by Hoechst 33342 addition measured immediately at 60 sec time interval for 120 mins by fluorescence assay relative to Ko143; type: cell-based; conditions: MDCK2 cells expressing recombinant GFP-fused human ABCG2, probe Hoechst 33342, read-out: Imax
T1 sequence (Q9UNQ0 whole entry): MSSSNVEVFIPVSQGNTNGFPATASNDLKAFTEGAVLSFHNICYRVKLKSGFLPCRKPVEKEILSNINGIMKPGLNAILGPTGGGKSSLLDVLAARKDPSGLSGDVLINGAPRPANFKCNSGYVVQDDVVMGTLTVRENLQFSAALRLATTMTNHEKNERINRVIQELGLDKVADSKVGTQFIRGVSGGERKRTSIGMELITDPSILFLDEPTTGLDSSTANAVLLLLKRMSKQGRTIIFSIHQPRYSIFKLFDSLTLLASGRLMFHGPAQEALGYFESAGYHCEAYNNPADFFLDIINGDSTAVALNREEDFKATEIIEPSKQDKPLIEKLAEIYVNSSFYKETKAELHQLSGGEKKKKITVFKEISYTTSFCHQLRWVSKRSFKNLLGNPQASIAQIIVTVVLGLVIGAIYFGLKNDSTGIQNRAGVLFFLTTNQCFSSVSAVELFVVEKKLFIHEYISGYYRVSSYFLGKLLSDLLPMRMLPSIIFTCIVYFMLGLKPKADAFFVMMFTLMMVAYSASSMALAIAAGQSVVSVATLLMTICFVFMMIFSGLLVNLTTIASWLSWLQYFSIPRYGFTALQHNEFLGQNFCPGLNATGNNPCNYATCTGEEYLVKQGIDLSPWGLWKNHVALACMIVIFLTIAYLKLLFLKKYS

[2] = target: T2, Broad substrate specificity ATP-binding cassette transporter ABCG2 (Homo sapiens, UniProt Q9UNQ0); assay: Inhibition of recombinant human GFP-fused ABCG2 expressed in MDCK2 cells assessed as reduction in Hoechst 33342 efflux preincubated for 30 mins followed by Hoechst 33342 addition measured immediately at 60 sec time interval for 120 mins by fluorescence assay; type: cell-based
T2 sequence (Q9UNQ0 whole entry): T1 sequence (Q9UNQ0 whole entry)
Procedure, shortened: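 Hoechst 33342 accumulation assay: the dye is an ABCG2 substrate whose fluorescence rises when bound to DNA or embedded in membrane. Intracellular accumulation serves as the read-out of transporter inhibition.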

[3] = target: T2, Broad substrate specificity ATP-binding cassette transporter ABCG2; assay: Activation of ABCG2 (unknown origin) ATPase activity expressed in baculovirus infected high five cell membranes by ascorbic acid/ammonia molybdate reaction-based colorimetric analysis; conditions: for pEC50: read-out: EC50
Procedure, shortened: (§1)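 Colorimetric ATPase assay of ABCG2 membranes; activity expressed relative to control. Where data were biphasic, a combined increasing plus decreasing logistic equation with the Hill coefficient fixed at one was fitted, giving an activating and an inactivating K.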

ABCG2 [4] = target: T1, ABCG2; assay: Activation of ABCG2 (unknown origin) ATPase activity expressed in baculovirus infected high five cell membranes assessed as protein Vmax by ascorbic acid/ammonia molybdate reaction-based colorimetric analysis relative to basal control; conditions: read-out: Vmax; procedure, shortened: as §1
[5] = Therapeutic index, ratio of GI50 for ABCG2 over-expressing MDCK2 cells to IC50 for recombinant human GFP-fused ABCG2 expressed in MDCK2 cells; type: cell-based
[6] = target: ATP-dependent translocase ABCB1 (Homo sapiens, UniProt P08183); assay: Inhibition of ABCB1 in human A2780adr cells assessed as reduction in calcein AM levels preincubated for 30 mins followed by calcein AM addition measured immediately at 60 sec time interval for 60 mins by fluorescence assay; type: cell-based
Chain of ATP-dependent translocase ABCB1 (P08183 whole entry): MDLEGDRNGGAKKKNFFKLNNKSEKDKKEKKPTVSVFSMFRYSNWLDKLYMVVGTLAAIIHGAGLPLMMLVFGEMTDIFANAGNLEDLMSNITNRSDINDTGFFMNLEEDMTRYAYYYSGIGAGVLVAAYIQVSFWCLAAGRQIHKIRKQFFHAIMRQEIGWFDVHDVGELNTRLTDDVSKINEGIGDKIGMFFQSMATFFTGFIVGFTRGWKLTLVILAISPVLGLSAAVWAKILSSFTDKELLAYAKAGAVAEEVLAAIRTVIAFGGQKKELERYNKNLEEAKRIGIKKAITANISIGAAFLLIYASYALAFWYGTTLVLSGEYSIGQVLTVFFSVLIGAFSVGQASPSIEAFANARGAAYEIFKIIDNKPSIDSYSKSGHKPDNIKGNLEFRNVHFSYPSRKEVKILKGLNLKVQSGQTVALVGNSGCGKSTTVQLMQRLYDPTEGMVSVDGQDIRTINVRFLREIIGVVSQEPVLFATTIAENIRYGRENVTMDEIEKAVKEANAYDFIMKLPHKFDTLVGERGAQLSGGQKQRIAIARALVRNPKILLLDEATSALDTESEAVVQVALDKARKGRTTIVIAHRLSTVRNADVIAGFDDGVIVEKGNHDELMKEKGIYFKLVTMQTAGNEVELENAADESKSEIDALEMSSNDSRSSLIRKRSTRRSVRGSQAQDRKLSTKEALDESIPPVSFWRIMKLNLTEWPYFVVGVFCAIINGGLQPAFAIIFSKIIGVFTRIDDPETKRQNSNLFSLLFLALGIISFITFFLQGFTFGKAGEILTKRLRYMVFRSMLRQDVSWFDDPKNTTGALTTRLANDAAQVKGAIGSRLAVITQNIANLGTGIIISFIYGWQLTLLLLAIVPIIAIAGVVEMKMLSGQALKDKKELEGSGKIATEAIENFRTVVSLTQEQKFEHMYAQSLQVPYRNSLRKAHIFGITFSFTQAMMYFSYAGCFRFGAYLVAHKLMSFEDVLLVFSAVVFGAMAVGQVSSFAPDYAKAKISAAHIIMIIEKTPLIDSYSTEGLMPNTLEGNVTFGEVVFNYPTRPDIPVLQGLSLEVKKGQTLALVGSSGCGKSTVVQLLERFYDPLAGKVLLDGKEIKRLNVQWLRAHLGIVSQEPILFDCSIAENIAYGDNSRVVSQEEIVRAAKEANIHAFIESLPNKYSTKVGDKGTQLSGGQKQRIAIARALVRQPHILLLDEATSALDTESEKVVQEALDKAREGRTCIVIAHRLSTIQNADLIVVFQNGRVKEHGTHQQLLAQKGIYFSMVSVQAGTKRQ
Procedure, shortened: (§2)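 Calcein AM assay in A2780adr cells (ABCB1 overexpressing) and H69AR cells (ABCC1 overexpressing). Compounds were screened at 10 µM, with inhibition relative to cyclosporine A as the total-inhibition control.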

ABCB1 = ABCB1 (Homo sapiens, UniProt P08183); assay: Inhibition of ABCB1 in human A2780adr cells assessed as reduction in calcein AM levels at 10 uM preincubated for 30 mins followed by calcein AM addition measured immediately at 60 sec time interval for 60 mins by fluorescence assay relative to Cyclosporine A; type: cell-based; conditions: probe calcein AM; procedure, shortened: as §2
Chain of ABCB1 (P08183 whole entry): as above

[7] = Cytotoxicity against MDCK2 cells assessed as cell growth inhibition after 72 hrs by MTT assay; type: cell-based, Canis lupus familiaris, MDCK-II; conditions: dog
[8] = Cytotoxicity against ABCG2 over-expressing MDCK2 cells assessed as cell growth inhibition after 72 hrs by MTT assay; type: ADME, cell-based, Canis lupus familiaris, MDCK-II; conditions: dog
MDCK-II = assay: Cytotoxicity against ABCG2 over-expressing MDCK2 cells assessed as effect on cell proliferation at low concentration after 72 hrs in absence of DMSO and presence of 1% methanol by MTT assay; type: ADME, cell-based, Canis lupus familiaris; conditions: dog
Procedure, shortened: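 Modified MTT viability assay in ABCG2-overexpressing MDCK II cells, run without DMSO and with a constant 1% methanol.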

Row | Structure (SMILES) | Emax at 2 h (ABCG2 [1]) | pIC50 [2] | pEC50 [3] | Emax (ABCG2 [4]) | pIC50 [6] | inhibition at 1 h, 10 µM (ABCB1) | EC50 [3] | TI [5] | GI50 at 72 h [7] | GI50 at 72 h [8] | Activity (MDCK-II)
1 | N#Cc1ccc(Nc2nc(-c3ccccc3)nc3ccccc23)cc1 | 80 to 110% | 7.15 |  |  |  |  |  |  |  |  | 
2 | O=[N+]([O-])c1cc(Nc2nc(-c3ccccc3)nc3ccccc23)ccc1O | 80 to 110% | 7.09 | 7.70 | 135% |  |  |  | 647 |  |  | 
3 | O=[N+]([O-])c1cccc(Nc2nc(-c3cccnc3)nc3ccccc23)c1 | 80 to 110% | 6.98 | 7.68 | 154% |  |  |  | 615 | 64600 nM | 70800 nM | 
4 | O=S(=O)(F)c1cccc(Nc2nc(-c3ccncc3)nc3ccccc23)c1 | 80 to 110% | 5.86 |  |  |  |  |  |  |  |  | 
5 | Oc1ccc(Nc2nc(-c3ccccc3)nc3ccccc23)cc1 | 80 to 110% | 6.68 |  |  |  |  |  | 69.2 | 22600 nM | 14600 nM | 
6 | O=C(O)c1ccc(Nc2nc(-c3ccncc3)nc3ccccc23)cc1 | 80 to 110% | 5.02 |  |  | 5.44 | > 25% |  |  |  |  | 
7 | COC(=O)c1cccc(Nc2nc(-c3cccnc3)nc3ccccc23)c1 | 80 to 110% | 6.44 |  |  |  |  |  |  |  |  | 
8 | N#Cc1ccc(Nc2nc(-c3cccnc3)nc3ccccc23)cc1 | 80 to 110% | 6.78 | 8.40 | 137% |  |  |  | 241 | 104000 nM | 79400 nM | 
9 | OCc1cccc(Nc2nc(-c3cccnc3)nc3ccccc23)c1 | 80 to 110% | 6.09 |  |  |  |  |  |  |  |  | 
10 | COc1cccc(Nc2nc(-c3ccccn3)nc3ccccc23)c1 | 80 to 110% | 5.79 |  |  | 4.90 | > 25% |  |  |  |  | 
11 | COc1ccc(Nc2nc(-c3cccnc3)nc3ccccc23)cc1OC | 80 to 110% | 6.12 |  |  | 5.51 | > 25% |  |  |  |  | 
12 | c1ccc(Nc2nc(-c3ccccc3)nc3ccccc23)cc1 | 80 to 110% | 6.05 |  |  |  |  |  | 30.1 | 26000 nM | 26600 nM | 
13 | COc1cccc(Nc2nc(-c3cccnc3)nc3ccccc23)c1 | 80 to 110% | 5.99 | 7.30 | 137% | 5.32 | > 25% |  |  |  |  | 
14 | Fc1cccc(Nc2nc(-c3cccnc3)nc3ccccc23)c1 | 80 to 110% | 6.81 | 7.24 | 140% |  |  |  | 300 | 100000 nM | 46800 nM | 
15 | O=[N+]([O-])c1cc(Nc2nc(-c3cccnc3)nc3ccccc23)ccc1O | 80 to 110% | 6.61 | 8.15 | 151% |  |  |  |  |  |  | 
16 | COc1ccc(Nc2nc(-c3ccccn3)nc3ccccc23)cc1OC | 80 to 110% | 5.97 | 7.10 | 152% | 5.20 | > 25% |  |  |  |  | 
17 | CN(C)c1cccc(Nc2nc(-c3cccnc3)nc3ccccc23)c1 | 80 to 110% | 5.92 |  |  |  |  |  | 8.33 | 14100 nM | 10000 nM | 
18 | O=[N+]([O-])c1cccc(Nc2nc(-c3ccccn3)nc3ccccc23)c1 | 80 to 110% | 6.42 | 6.17 | 119% |  |  |  |  |  |  | 
19 | Fc1cccc(Nc2nc(-c3ccccc3)nc3ccccc23)c1 | 80 to 110% | 6.44 | 6.88 | 142% |  |  |  | 49.6 |  | 18000 nM | 

The next lines start with results.

Row | Emax at 2 h (ABCG2 [1]) | pIC50 [2] | pEC50 [3] | Emax (ABCG2 [4]) | pIC50 [6] | inhibition at 1 h, 10 µM (ABCB1) | EC50 [3] | Structure (SMILES) | TI [5] | GI50 at 72 h [7] | GI50 at 72 h [8] | Activity (MDCK-II)
20 | 80 to 110% | 6.39 |  |  | 5.20 | > 25% |  | COC(=O)c1cccc(Nc2nc(-c3ccncc3)nc3ccccc23)c1 |  |  |  | 
21 | 80 to 110% | 6.26 | 8.00 | 150% | 5.68 | > 25% |  | COc1ccc(Nc2nc(-c3ccncc3)nc3ccccc23)cc1OC |  |  |  | 
22 | 80 to 110% | 6.93 | 8.40 | 185% |  |  |  | O=[N+]([O-])c1cccc(Nc2nc(-c3ccncc3)nc3ccccc23)c1 |  |  |  | 
23 | 80 to 110% | 6.91 | 5.68 | 134% |  |  |  | Cc1cc(Nc2cccc(C#N)c2)nc(-c2ccccc2)n1 |  |  |  | 
24 | 80 to 110% | 6.04 |  |  |  |  |  | OCc1cccc(Nc2nc(-c3ccncc3)nc3ccccc23)c1 |  |  |  | 
25 | 80 to 110% | 6.87 | 7.80 | 178% |  |  |  | N#Cc1cccc(Nc2nc(-c3ccncc3)nc3ccccc23)c1 | 657 | 112000 nM | 88100 nM | Non-Toxic
26 | 80 to 110% | 6.29 | 5.82 | 115% |  |  |  | N#Cc1cccc(Nc2nc(-c3ccccn3)nc3ccccc23)c1 |  |  |  | 
27 | 80 to 110% | 6.06 | 7.07 | 146% |  |  |  | COc1ccc(Nc2cc(C)nc(-c3ccncc3)n2)cc1 |  |  |  | 
28 | 80 to 110% | 6.89 | 5.61 | 140% |  |  |  | Cc1cc(Nc2ccc(C#N)cc2)nc(-c2ccccc2)n1 | 139 | 28400 nM | 17800 nM | 
29 | 80 to 110% | 5.97 |  |  |  |  |  | Oc1cccc(Nc2nc(-c3ccncc3)nc3ccccc23)c1 | 8.62 | 12400 nM | 9220 nM | 
30 |  |  | 7.82 | 145% |  |  |  | N#Cc1cccc(Nc2nc(-c3ccccc3)nc3ccccc23)c1 | 146 | 14200 nM | 10400 nM | 
31 | 80 to 110% | 4.22 |  |  |  |  |  | O=C(O)c1cccc(Nc2nc(-c3ccncc3)nc3ccccc23)c1 |  |  |  | 
32 | 80 to 110% | 5.37 |  |  |  |  |  | Oc1ccc(Nc2nc(-c3ccncc3)nc3ccccc23)cc1 | 12.9 | 120000 nM | 55000 nM | 
33 | 80 to 110% | 6.52 | 5.81 | 40% | 6.48 | > 25% |  | CC(C)(C)OC(=O)c1cccc(Nc2nc(-c3ccncc3)nc3ccccc23)c1 |  |  |  | 
34 | 80 to 110% | 6.57 | 7.09 | 144% |  |  |  | COc1cccc(Nc2cc(C)nc(-c3ccncc3)n2)c1 |  |  |  | 
35 | 80 to 110% | 6.19 |  | 100% |  |  | Not Active | Cc1cc(Nc2ccccc2)nc(-c2ccccc2)n1 | 165 | 136000 nM | 107000 nM | 
36 | 80 to 110% | 6.84 |  |  | 5.56 | > 25% |  | COc1ccc(Nc2nc(-c3ccncc3)nc3ccccc23)cc1C(F)(F)F | 19.7 | 2460 nM | 2880 nM | 
37 | 80 to 110% | 6.88 | 7.66 | 133% |  |  |  | Cc1cc(Nc2cccc(C#N)c2)nc(-c2ccncc2)n1 | 52.4 | 9330 nM | 6920 nM | 
